# In ChEMBL document CHEMBL4513216, “Probing the Open Global Health Chemical Diversity Library for Multistage-Active Starting Points for Next-Generation Antimalarials” (ACS Infect Dis, 2020):
# Experiment: Toxicity liver stage against HepG2, at 10uM
# Format: cell-based
# Parameters: test concentration 10 uM, cell line HepG2-A16-CD81EGFP
# Conditions: human, HepG2-A16-CD81EGFP cells; read-out: INHIBITION
# In short: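 Uninfected HepG2-A16-CD81EGFP cells, 3 × 10^3 per well, 1536-well, plated on prespotted compound at 10 μM final, parasite-free screening media added to match infected plates; puromycin 10 μM positive, DMSO 0.5% negative; run in parallel with 48 h PbLuc assay at 37 °C, 5% CO2; viability by CellTiter-Glo luminescence, normalized to controls.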
row,Structure (SMILES),cytotoxicity at 10 µM [%]
1,O[C@@H]1C[C@@H](c2nc(Cc3ccccc3)no2)N(Cc2ncc[nH]2)C1,2.63
2,c1cc(-c2c[nH]c([C@@H]3COCCN3CC3CC3)n2)ccn1,6.82
3,CN1C(=O)CO[C@H](c2ccc(NC(=O)c3cccc(F)c3)cc2)[C@H]1CO,10
4,CC(=O)N1CCN2C[C@H](CO)[C@@H](c3ccccc3)[C@H]2C1,3.54
5,CC(C)NC(=O)[C@H](C)NC(=O)N1CCN(c2ccc(Cl)cc2)CC1,0.592
6,COc1cccc2c1ccn2CCNC(=O)CCNc1ncccn1,-6.27
7,Cn1cccc1C(O)CNS(=O)(=O)Cc1ccccc1 (stereo not given),-37.1
8,O=C(NCCC(O)c1cccs1)c1ccco1 (stereo not given),-14.7
9,CC(C)NC(=O)NCCn1nc(C(F)(F)F)n(C)c1=O,-0.173
10,CN(C)c1ccc(C(O)CNS(=O)(=O)C2CC2)cc1 (stereo not given),-4.99
11,Cc1cccc(C(=O)N2CCc3c(CN(C)C)nn(C)c3C2)n1,3.61
12,O=C(c1ccoc1)N1CCC2(C1)CN(c1nccs1)C2,1.07
13,Cc1noc([C@H]2COC[C@H]3CN(C(=O)Cc4cccc(F)c4)C[C@H]32)n1,6.93
14,Cc1cccc(N2CCCC3(C2)CN(c2nncs2)CCO3)c1 (stereo not given),9
15,CCO[C@H]1CO[C@@]2(CCCN(C(=O)c3ccc(OC)c(F)c3)C2)C1,5.69
16,COc1ccc(Br)c(C(=O)NCC2CCN(S(=O)(=O)C3CC3)CC2)c1,-24.3
17,CC(C)N(C)C(=O)C1=NOC2(CCN(C(=O)c3ccccn3)C2)C1 (stereo not given),-13.4
18,CCn1cc(CNC(=O)C2CCCC2)cn1,9.18
19,CCn1cc(CN2CCN(C(=O)c3cc(Br)cs3)CC2)c(C)n1,4.95
20,CCc1ccccc1NC(=O)NCc1nnc(SC)n1C,3.73
21,Cc1ncc(CNC(=O)CCc2ccccc2F)c(C2CCCN2C)n1 (stereo not given),-7.55
22,Nc1nc(C2CCN(C(=O)c3cnccn3)CC2)cs1,-7.33

row,Structure (SMILES),cytotoxicity at 10 µM [%]
1,COc1ccc(S(=O)(=O)N2CCC(O)(CN(C)C)C2)cc1 (stereo not given),-3.36
2,Cc1cc(-c2cc(F)ccc2C(=O)O)nc(C2CCCCN2C(C)C)n1 (stereo not given),-3.42
3,C[C@]1(O)CN(Cc2cscn2)CC[C@@H]1Oc1cccc(F)c1,7.08
4,Cn1ccnc1CN1CCC(Cc2ccccn2)CC1,-10.2
5,CNc1nc(C2CCCCN2C(=O)COC)nc2c1CN(C)CC2 (stereo not given),-13.1
6,CNc1nc(C2CCCCN2C(=O)C(C)(C)OC)nc2c1CN(C)CC2 (stereo not given),-6.61
7,CC(=O)N1CCCCC1c1nnc2n1CCNC2 (stereo not given),14.7
8,CCc1noc(CN2CCOC3(CCCC3)C2)n1,-3.54
9,O=C(NCc1cccnc1-n1cncn1)c1cc(Cl)ccn1,-3.76
10,CCC(=O)NCC(=O)NCC1(O)CCC(C(C)(C)C)CC1 (stereo not given),6.93
11,Cc1cccc(CNc2ccc(C(=O)N3CCC(CO)CC3)cc2)c1,18.9
12,Cc1cnc(CN2CCN(C(C)c3nc(C(C)C)no3)CC2)cn1 (stereo not given),9.74
13,O=C(NCC(O)c1ccc(F)cc1F)c1cccnc1O (stereo not given),7.58
14,CCCOc1cc(C)ccc1NC(=O)NCCNC(=O)C(C)C,8.31
15,CN(c1ncc(C(N)=O)cc1Cl)C1CCC(c2ccccc2)CC1 (stereo not given),38.8
16,CC(CCSc1ccccc1)N1CCN(C(=O)c2cccs2)CC1 (stereo not given),25.5
17,O=C(c1cc2ccccc2o1)N1CCN(Cn2cc(Cl)cn2)CC1,9.31
18,CCc1ncnc(N(C)CC2CCCCO2)c1F (stereo not given),3.17
19,CC(NC(=O)N1CCSC(C)(C)C1)c1noc(-c2ccccc2)n1 (stereo not given),-22.3
20,CCOc1cccc(C(C)NCc2ccc(OC)c(OC)c2OC)c1 (stereo not given),29.4
21,Cc1ccc(N2CCCC3(CCN(C(=O)c4sccc4C)C3)C2)nn1 (stereo not given),-107
22,CN1C(=O)CC(c2ccccc2)C12CCN(c1ncccn1)CC2 (stereo not given),-99.4

row,Structure (SMILES),cytotoxicity at 10 µM [%]
1,CS(=O)(=O)N1C[C@H](NC(=O)c2ccno2)[C@@H]2OCCC[C@@H]21,-112
2,O=C(CC1CC1)N1CCC2(CC1)CN(c1ccsc1)C(=O)CO2,-73.1
3,CN(c1nccc(-c2cnc3sc(Cl)cn3c2=O)n1)C1CCCCC1,1.36
4,NCCC1CN(c2nc(-c3ccccc3)nc3c2CCNC3)CCO1 (stereo not given),-9.26
5,NCCn1cc(C(=O)N2CCCCCC2c2ccco2)nn1 (stereo not given),-4.94
6,c1cncc(CN2CCc3ncnc(NCCc4c[nH]cn4)c3CC2)c1,2.57
7,c1ccc(CCc2n[nH]c(CCN3CCCCC3)n2)cc1,5.05
8,CSCc1ccc(N2CCN(c3ccc(Cl)cn3)CC2)nc1,-9.64
9,Cc1cc(C)n(CCN(C)c2ccc(-c3nc(C4CC4)no3)cn2)n1,6.08
10,CN1CCNC(=O)C12CCN(C(=O)c1ccc3[nH]c(=O)[nH]c3c1)CC2,0.5
11,CCOc1ccc(CN2CCC3(CC2)CNC(=O)C3)cn1,0.987
12,Fc1ccccc1Cc1noc(CN2CC[C@@H]3CCCC[C@H]3C2)n1,-6.1
13,Cc1nc2c(c(N(C)CC3Cc4ccccc4CN3C)n1)CCNCC2 (stereo not given),-29
14,O=C(NCCCc1nnc2ccccn12)c1ccccc1C1CCNC1 (stereo not given),-2.51
15,O=C(c1cccc(S(=O)(=O)NCCc2cscn2)c1)N1CCOCC1,5.67
16,COc1ccccc1OC1CCN(c2nccc(N)n2)CC1,9.28
17,CSc1ccccc1C(=O)NCc1cc2n(n1)CCCN(CC(C)C)C2,3.05
18,CCN1CCCC1CNC(=O)CCSc1ccc2c(c1)OCCO2 (stereo not given),-1.58
19,CN(CCO)Cc1nnc(C2CCN(C(=O)CN3CCCC3)CC2)n1C,2.1
20,COCc1cc(N2CCOC(c3ccc(F)cc3)C2)ncn1 (stereo not given),-0.987
21,CSCc1noc(CNC(=O)[C@H]2CNC[C@@H](C(=O)N3CCCC3)C2)n1,2.79
22,Cc1ccc([C@H]2CN(C(C)C)C[C@@H]2NS(=O)(=O)N2CCOCC2)o1,-1.01

row,Structure (SMILES),cytotoxicity at 10 µM [%]
1,CN(c1ccc(C(=O)NCCN2CCOCC2)c(Cl)c1)S(C)(=O)=O,-11.1
2,CCC(NC(=O)c1coc(COc2cccc(F)c2F)n1)C(=O)NC (stereo not given),1.03
3,Cc1nnc(SCC(=O)N2CCC3(CC2)c2ccccc2CC3O)o1 (stereo not given),-20.7
4,O=C(CCC1CCN(Cc2ncc[nH]2)CC1)Nc1ccccc1Cl,-21.8
5,OCCC1CN(C2CCC2)CCN1C1CCCC1 (stereo not given),-18.5
6,CN(CCc1ccccc1)c1cnn(CC(=O)N2CCSCC2)c(=O)c1,-8.74
7,CCOC(=O)COc1ccc(C(C)=O)c(O)c1,-19.3
8,COCc1cc(CNc2cnn(CC(F)F)c2)ccc1OC,-7.58
9,CCOc1ncccc1CNC(=O)c1cccc(C)n1,-2.42
10,CC(C)c1nc(CN2CCC(c3ccnn3CCO)CC2)no1,-5.71
11,Cc1nccn1CC1CCCN1S(=O)(=O)Cc1ccc(F)cc1 (stereo not given),-7.69
12,Cc1cc(C(=O)N2CCCC2c2noc(C)n2)[nH]n1 (stereo not given),-18.7
13,CC(C)c1noc(CCC(=O)NCC2CC2)n1,-28.7
14,CCc1ncc2c(n1)CN(CCCc1nc3ccccc3o1)CC2,-10.6
15,O=C(c1cccc2c1OCO2)N1CCCCC1Cn1cccn1 (stereo not given),-1.25
16,Cc1nc(C2CCCN(C(=O)c3ccc(OCC4CC4)cc3)C2)no1 (stereo not given),-7.69
17,COc1cccc(COCC(=O)N2CCCC(n3ccnc3)C2)c1 (stereo not given),-8.38
18,COCCCNc1c(C#N)c2c(c3nncn13)CN(C)CC2,5.86
19,CCN1C(=O)CCC12CCC(NC(=O)c1ccncc1F)CC2 (stereo not given),0.758
20,Cn1nnc2c1CCN(CC1CC1)C2COCC1CC1 (stereo not given),-110
21,COCC1CN(Cc2ccc3c(c2)OCO3)Cc2ncn(C)c21 (stereo not given),4.18
22,CNCC(=O)N1CCCC1c1cncc(Oc2ccc(F)cc2)n1 (stereo not given),-6.44

row,Structure (SMILES),cytotoxicity at 10 µM [%]
1,COCC(=O)N1CCn2c(COc3cccnc3)cnc2C1C (stereo not given),2.14
2,Cc1ccc(N2C[C@H](C)[C@]3(CCN(c4cccnc4)C3=O)C2)nn1,-1.22
3,CC(=O)N1CCC(c2nc3ccc(-c4ccnn4C)cn3n2)CC1,6.84
4,CN1C(=O)CCC12CCN(c1ccc(C#N)cn1)CC2,-109
5,O=C([C@H]1C[C@H]2OCC[C@H]2N(Cc2ccc(F)cc2)C1)N1CCCCO1,-65.5
6,COCc1nc(-c2ccnc(N3CCNCC3)n2)no1,12.5
7,COCC1c2c(cnn2C)CCN1C(=O)c1cc(C)on1 (stereo not given),-79.5
8,CN(C)C(=O)CN1CCn2cc(Cn3cccn3)nc2C1,4.96
9,O=C(Cc1ccccn1)N1CCc2ncnc(NC3CCC3)c2CC1,3.25
10,O=C(C1CCC2(CCN(CC3CCOCC3)CC2)O1)N1CCCCO1 (stereo not given),1.08
11,CN(C)CCOCC1CN(Cc2ccsc2)Cc2nnn(C)c21 (stereo not given),14.1
12,CNC(=O)CN1CCOCC12CCN(CCc1ccccc1)CC2,-76.8
13,c1cc(CN2CCC3(CCOCC3COCC3CC3)CC2)co1 (stereo not given),-2.69
14,CCN1CC2(CCOCC2)c2cc(NS(=O)(=O)CC)ccc21,-104
15,CN(Cc1ccco1)[C@@H]1CN(Cc2cnn(C)c2)[C@@H]2CCCO[C@H]12,-75.8
16,CNC(=O)[C@@]12CCO[C@@H]1CCN(Cc1cccc(C)c1)C2,-78.4
17,Cc1cccc(CN2C[C@@H]3COC[C@]3(CNC(=O)c3ccccc3)C2)n1,-0.0606
18,Cn1cc(C(=O)NCc2cncc3c2CCN(S(C)(=O)=O)C3)cn1,-105
19,CN(Cc1ccco1)Cc1cncc2c1CCN(Cc1ccoc1)C2,-108
20,Cc1nc(CO[C@H]2CN(C(=O)c3cccn3C)[C@@H]3COC[C@H]23)cs1,-112
21,CNC(=O)c1ccc2c(c1)C1(CCN(CCOC)CC1)C(=O)N2,-1.92
22,NCC1CCC(C(NC(=O)CC2CCCCC2)c2ccccn2)CC1 (stereo not given),-7.19
